How the values were obtained:
[1] = target: Gamma-secretase; assay: Inhibition of gamma secretase activity in human H4 cells transfected with APP695 mutant assessed as beta amyloid(1-40) production by whole cell assay; format: cell-based
Summary of the method: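 Cells were plated at about 30,000 per well and left to attach for about 6 h at 37 °C. They were then washed to clear secreted Aβ and given fresh medium containing compound for overnight incubation at 37 °C. Secreted Aβ in the harvested medium was measured by immunoassay. IC50 is the geometric mean of at least two experiments, six data points each.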

[2] = target: Gamma-secretase; assay: Inhibition of gamma secretase C100Flag cleavaging activity in HeLa cell membranes assessed as M-amyloid beta-40 production by cell free assay; design: species or system Homo sapiens
Summary of the method: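 IC50 taken as the geometric mean of at least two experiments, each run with six data points.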

Row | IC50 [1] [nM] | IC50 [2] [nM] | Structure (SMILES)
1 | 5.1 | 30 | CCC[C@H](NC(=O)Cc1cc(F)cc(F)c1)C(=O)Nc1ncc(C(C)C)s1
2 | 42 | 155 | CCC[C@H](NC(=O)Cc1cc(F)cc(F)c1)C(=O)Nc1nc(C)c(C(C)NCC)s1 (stereo partly specified)
3 | 2.2 | 26.3 | CCC[C@H](NC(=O)Cc1cc(F)cc(F)c1)C(=O)Nc1ncc(C(CC)CC)s1
4 | 1.2 | 1 | CCC[C@H](NC(=O)Cc1cc(F)cc(F)c1)C(=O)Nc1ncc(C(O)(CC)CC)s1
5 | 1.4 | 3 | CCC[C@H](NC(=O)Cc1cc(F)cc(F)c1)C(=O)Nc1ncc(C(C)NCc2ccccc2)s1 (stereo partly specified)
6 | 0.14 | 10 | CCC[C@H](NC(=O)CCc1cc(F)cc(F)c1)C(=O)Nc1ncc(C(C)CCCC(C)(C)OC)s1 (stereo partly specified)
7 | 93 | 200 | CCC[C@H](NC(=O)Cc1cc(F)cc(F)c1)C(=O)Nc1ncc(CN)s1
8 | 27.7 | 20 | CCC[C@H](NC(=O)Cc1cc(F)cc(F)c1)C(=O)Nc1nc(C)c(C(C)=O)s1
9 | 2.5 | 3.1 | CCC[C@H](NC(=O)Cc1cc(F)cc(F)c1)C(=O)Nc1nc(C)c(C(C)NCC(C)C)s1 (stereo in doubt; 34a)
10 | 0.22 | 7.4 | CCC[C@H](NC(=O)[C@@H](O)C(C)(C)C)C(=O)Nc1ncc(C(C)CCCC(C)(C)O)s1 (stereo partly specified)
11 | 20.1 | 45.1 | CCC[C@H](NC(=O)[C@@H](O)C(C)(C)C)C(=O)Nc1ncc(C(C)C)s1
12 | 0.3 | 9 | CCC[C@H](NC(=O)[C@@H](O)C(C)C)C(=O)Nc1ncc([C@@H](C)CCCC(C)(C)OC)s1
13 | 0.8 | < 34.6 | CCCC(CCC)c1cnc(NC(=O)[C@H](CCC)NC(=O)Cc2cc(F)cc(F)c2)s1
14 | 0.05 | 6 | CCC[C@H](NC(=O)CCc1cc(F)cc(F)c1)C(=O)Nc1ncc(C(C)CCCC(C)(C)O)s1 (stereo partly specified)
15 | 1.6 | 64.8 | CCC[C@H](NC(=O)Cc1cc(F)cc(F)c1)C(=O)Nc1ncc(C(C)CC(C)(C)C)s1 (stereo partly specified)
16 | 12.7 | 30 | CCC[C@H](NC(=O)Cc1cc(F)cc(F)c1)C(=O)Nc1ncc(CN2CCOCC2)s1
17 | 31.6 | 33 | CCC[C@H](NC(=O)Cc1cc(F)cc(F)c1)C(=O)Nc1nc(C)c(C(C)NCC(C)C)s1 (stereo in doubt; 34b)
18 | 0.3 | 5.9 | CCC[C@H](NC(=O)[C@@H](O)C(C)C)C(=O)Nc1ncc(C(C)CCCC(C)(C)OC)s1 (stereo partly specified)
19 | 7.49 | 9 | CCC[C@H](NC(=O)[C@@H](O)C(C)C)C(=O)Nc1ncc([C@H](C)CCCC(C)(C)OC)s1
20 | 29.8 | 42.4 | CCC[C@H](NC(=O)Cc1cc(F)cc(F)c1)C(=O)Nc1ncc(C(C)NC(C)C)s1 (stereo partly specified)
21 | 1.2 | 2.6 | CCC[C@H](NC(=O)Cc1cc(F)cc(F)c1)C(=O)Nc1ncc(C(C)NCCC(C)C)s1 (stereo partly specified)
22 | 183 | 141 | CCC[C@H](NC(=O)[C@H](O)c1ccccc1)C(=O)Nc1ncc(C(O)(CC)CC)s1
23 | 104 | 63.2 | CCC[C@H](NC(=O)Cc1cc(F)cc(F)c1)C(=O)Nc1ncc(CNCC)s1
24 | 12.9 | 30 | CCC[C@H](NC(=O)Cc1cc(F)cc(F)c1)C(=O)Nc1nc(C)c(CC)s1
25 | 0.7 | 4 | CCC[C@H](NC(=O)Cc1cc(F)cc(F)c1)C(=O)Nc1ncc(C(C)N[C@H](C(=O)OC)C(C)C)s1 (stereo partly specified)
26 | 12.7 | 30 | CCCCN(CC)Cc1cnc(NC(=O)[C@H](CCC)NC(=O)Cc2cc(F)cc(F)c2)s1
27 | 3.7 | 7.1 | CCCCNC(C)c1sc(NC(=O)[C@H](CCC)NC(=O)Cc2cc(F)cc(F)c2)nc1C (stereo partly specified)

Row | IC50 [1] [nM] | IC50 [2] [nM] | Structure (SMILES)
28 | 2 | 5 | CCC[C@H](NC(=O)Cc1cc(F)cc(F)c1)C(=O)Nc1nc(C)c(C(C)NCCC(C)C)s1 (stereo partly specified)
29 | 4.2 | 4.2 | CCC[C@H](NC(=O)Cc1cc(F)cc(F)c1)C(=O)Nc1ncc(C(C)NCC(C)C)s1 (stereo partly specified)
30 | 2 | 6 | CCCCNC(C)c1cnc(NC(=O)[C@H](CCC)NC(=O)Cc2cc(F)cc(F)c2)s1 (stereo partly specified)
31 | 4.8 | 10 | CCC[C@H](NC(=O)Cc1cc(F)cc(F)c1)C(=O)Nc1nc(C)c(C(C)NCC(C)C)s1 (stereo in doubt; 34)
32 | 0.1 | 30 | CC[C@H](NC(=O)CCc1cc(F)cc(F)c1)C(=O)Nc1ncc([C@@H](C)CCCC(C)(C)OC)s1
33 | 0.11 | 10 | CCC[C@H](NC(=O)[C@@H](O)C(C)(C)C)C(=O)Nc1ncc([C@@H](C)CCCC(C)(C)OC)s1
34 | 94.1 | 141 | CCC[C@H](NC(=O)Cc1cc(F)cc(F)c1)C(=O)Nc1nc(C)c(C)s1
35 | 2.2 | 2.8 | CCC[C@H](NC(=O)[C@@H](O)c1ccccc1)C(=O)Nc1ncc(C(O)(CC)CC)s1
36 | 2.4 | 3.8 | CCC[C@H](NC(=O)Cc1cc(F)cc(F)c1)C(=O)Nc1ncc(C(C)N2CCOCC2)s1 (stereo partly specified)
37 | 16.8 | 116 | CCC[C@H](NC(=O)C(=O)C(C)(C)C)C(=O)Nc1ncc(C(C)C)s1
38 | 39.7 | 28.3 | CCC[C@H](NC(=O)Cc1cc(F)cc(F)c1)C(=O)Nc1nc(C)c(C(C)N(C)C)s1 (stereo partly specified)
39 | 0.3 | 6.2 | CCC[C@H](NC(=O)[C@@H](O)c1cc(F)cc(F)c1)C(=O)Nc1ncc(C(CC)CC)s1
40 | 0.08 | 13.6 | CC[C@H](NC(=O)CCc1cc(F)cc(F)c1)C(=O)Nc1ncc(C(C)CCCC(C)(C)OC)s1 (stereo partly specified)
41 | 50.5 | 51.8 | CCC[C@H](NC(=O)Cc1cc(F)cc(F)c1)C(=O)Nc1nc(C)c(C(C)NC)s1 (stereo partly specified)
42 | 0.22 | 30 | COC(C)(C)CCCC(C)c1cnc(NC(=O)[C@H](C)NC(=O)CCc2cc(F)cc(F)c2)s1 (stereo partly specified)
43 | 4.5 | 10 | CCC[C@H](NC(=O)Cc1cc(F)cc(F)c1)C(=O)Nc1nc(C)c(C(C)NCC(F)(F)F)s1 (stereo partly specified)
44 | 1.14 | 9.9 | CCC[C@H](NC(=O)[C@@H](O)C(C)(C)C)C(=O)Nc1ncc([C@H](C)CCCC(C)(C)OC)s1
45 | 26.1 | 28.3 | CCC[C@H](NC(=O)Cc1cc(F)cc(F)c1)C(=O)Nc1nc(C)c(C(C)N2CCN(C)CC2)s1 (stereo partly specified)
46 | 1.2 | 2.7 | CCC[C@H](NC(=O)Cc1cc(F)cc(F)c1)C(=O)Nc1ncc(C(C)NCCC(C)(C)C)s1 (stereo partly specified)
47 | 37.3 | 94.9 | CCC[C@H](NC(=O)[C@@H](O)C(C)(C)C)C(=O)Nc1ncc(C(C)(C)O)s1
48 | 231 | 134 | CCC[C@H](NC(=O)Cc1cc(F)cc(F)c1)C(=O)Nc1ncc(C(C)NCC(C)(C)C)s1 (stereo partly specified)
49 | 2 | 5.9 | CCC[C@H](NC(=O)Cc1cc(F)cc(F)c1)C(=O)Nc1nc(C)c(C(C)NCCC(C)(C)C)s1 (stereo partly specified)
50 | 81.5 | 727 | CC[C@H](NC(=O)CCc1cc(F)cc(F)c1)C(=O)Nc1ncc([C@H](C)CCCC(C)(C)OC)s1
51 | 10.1 | 15.9 | CCCNC(C)c1cnc(NC(=O)[C@H](CCC)NC(=O)Cc2cc(F)cc(F)c2)s1 (stereo partly specified)
52 | 0.43 | 13 | CCC[C@H](NC(=O)[C@@H](O)C(C)(C)C)C(=O)Nc1ncc(C(C)CCCC(C)(C)OC)s1 (stereo partly specified)
53 | 10.6 | 10 | CCC[C@H](NC(=O)Cc1cc(F)cc(F)c1)C(=O)Nc1ncc(C(C)N2CCCC2)s1 (stereo partly specified)
